In ChEMBL document CHEMBL1144027, “Synthesis and antimycobacterial evaluation of newer 1-cyclopropyl-1,4-dihydro-6-fluoro-7-(substituted secondary amino)-8-methoxy-5-(sub)-4-oxoquinoline-3-carboxylic acids” (Bioorg Med Chem, 2008):
In brackets after ≈: the same amount, converted by molar mass.

Experiments:
Mus musculus [1] = assay: Phototoxicity in Swiss albino mouse assessed as erythema incidence at 140 mg/kg, po after 24 hrs of irradiation; assay type: organism-based; set-up: dose 140 mg/kg, route oral; settings: in vivo
Summary of the method: (§1)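 Female Swiss albino mice (~2 months, 20-25 g), fasted ≥18 h, single 140 mg/kg oral gavage dose; groups of 6 (compound, lomefloxacin HCl 140 mg/kg, 0.5% carboxymethylcellulose vehicle 10 ml/kg); UV irradiation 4 h (~18 J/cm²) right after dosing; both ears scored for erythema, oedema, thickness pre-dose, at end of irradiation, and ~24-96 h; thickness given as mean of both ears ± SEM.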

Mus musculus [2] = assay: Phototoxicity in Swiss albino mouse assessed as ear thickness at 140 mg/kg, po after 4 hrs of irradiation; assay type: organism-based; set-up: dose 140 mg/kg, route oral; settings: in vivo; summary of the method: as §1
Mus musculus [3] = assay: Phototoxicity in Swiss albino mouse assessed as erythema incidence at 140 mg/kg, po after 4 hrs of irradiation; assay type: organism-based; set-up: dose 140 mg/kg, route oral; settings: in vivo; summary of the method: as §1
Mus musculus [4] = assay: Phototoxicity in Swiss albino mouse assessed as ear thickness at 140 mg/kg, po after 48 hrs of irradiation; assay type: organism-based; set-up: dose 140 mg/kg, route oral; settings: in vivo; summary of the method: as §1
Mus musculus [5] = assay: Phototoxicity in Swiss albino mouse assessed as ear thickness at 140 mg/kg, po after 72 hrs of irradiation; assay type: organism-based; set-up: dose 140 mg/kg, route oral; settings: in vivo; summary of the method: as §1
Mus musculus [6] = assay: (§2) Phototoxicity in Swiss albino mouse assessed as erythema incidence at 140 mg/kg, po after 48 hrs of irradiation; assay type: organism-based; set-up: dose 140 mg/kg, route oral; settings: in vivo; summary of the method: as §1
Mus musculus [7] = assay: Phototoxicity in Swiss albino mouse assessed as erythema incidence at 140 mg/kg, po after 96 hrs of irradiation; assay type: organism-based; set-up: dose 140 mg/kg, route oral; settings: in vivo; summary of the method: as §1
Mus musculus [8] = assay: Phototoxicity in Swiss albino mouse assessed as ear thickness at 140 mg/kg, po after 96 hrs of irradiation; assay type: organism-based; set-up: dose 140 mg/kg, route oral; settings: in vivo; summary of the method: as §1
Mus musculus [9] = assay: Phototoxicity in Swiss albino mouse assessed as ear thickness at 140 mg/kg, po after 24 hrs of irradiation; assay type: organism-based; set-up: dose 140 mg/kg, route oral; settings: in vivo; summary of the method: as §1
Mus musculus [10] = assay: as §2; assay type: organism-based; set-up: dose 140 mg/kg, route oral; settings: in vivo; summary of the method: as §1; remark: listed apart in the source
Vero = assay: Cytotoxicity against african green monkey Vero cells after 72 hrs by MTT assay; assay type: cell-based; settings: Chlorocebus sabaeus
Summary of the method: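 Mammalian Vero cells exposed to compounds at 62.5 µg/ml for 72 h; viability read by cellular conversion of MTT to formazan (Cell Titer 96 non-radioactive proliferation assay).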

[11] = tested on: Mycobacterium tuberculosis; assay: Antimycobacterial activity against Mycobacterium tuberculosis H37Rv by agar dilution method; assay type: functional
Summary of the method: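 Agar dilution MIC on Middlebrook 7H11 agar with OADC, following the NCCLS-recommended approach, run in duplicate. The MDR clinical isolate was resistant to isoniazid, rifampicin, ethambutol and ofloxacin.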

[12] = tested on: Mycolicibacterium smegmatis; assay: Antimycobacterial activity against Mycobacterium smegmatis MC2 by agar dilution method; assay type: functional
Summary of the method: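 Agar dilution in Middlebrook 7H11 agar with OADC, run along NCCLS-recommended lines; M. smegmatis ATCC 14468 (MC2); MIC determined in duplicate.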

[13] = molecular target: DNA gyrase subunit B (Mycobacterium smegmatis (strain ATCC 700084 / mc(2)155), UniProt A0QNE0); assay: Inhibition of Mycobacterium smegmatis MC2 DNA gyrase GyrB ATPase supercoiling activity; set-up: species or system Mycolicibacterium smegmatis
Chain of DNA gyrase subunit B (Mycobacterium smegmatis (strain ATCC 700084 / mc(2)155), UniProt A0QNE0) (A0QNE0 whole entry): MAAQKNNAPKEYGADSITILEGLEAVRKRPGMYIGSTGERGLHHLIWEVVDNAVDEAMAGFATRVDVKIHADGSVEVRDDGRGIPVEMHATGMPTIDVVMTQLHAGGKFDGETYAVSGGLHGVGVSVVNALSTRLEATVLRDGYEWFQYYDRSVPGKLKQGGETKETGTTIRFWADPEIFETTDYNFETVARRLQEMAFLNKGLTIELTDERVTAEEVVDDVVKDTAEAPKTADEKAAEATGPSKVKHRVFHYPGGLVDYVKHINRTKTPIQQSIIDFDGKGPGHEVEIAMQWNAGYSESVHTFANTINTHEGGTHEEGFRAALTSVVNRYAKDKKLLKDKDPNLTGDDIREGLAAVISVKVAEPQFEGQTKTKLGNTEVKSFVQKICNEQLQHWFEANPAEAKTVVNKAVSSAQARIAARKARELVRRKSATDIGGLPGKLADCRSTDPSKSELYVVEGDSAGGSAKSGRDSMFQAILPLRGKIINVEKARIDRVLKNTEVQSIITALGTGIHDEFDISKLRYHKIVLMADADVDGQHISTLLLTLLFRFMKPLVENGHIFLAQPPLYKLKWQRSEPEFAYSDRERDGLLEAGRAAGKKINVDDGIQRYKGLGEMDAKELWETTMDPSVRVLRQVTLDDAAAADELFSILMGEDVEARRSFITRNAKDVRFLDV
Summary of the method: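 Gyrase purified from M. smegmatis MC2 cells; compounds in DMSO pre-incubated with enzyme, then 400 ng relaxed pUC18 added in 35 mM Tris-HCl pH 7.5, 5 mM MgCl2, 25 mM K glutamate, 2 mM spermidine, 2 mM ATP, BSA, tRNA, 5% glycerol; 30 min; heat-stopped 65 °C 15 min; agarose gel, ethidium bromide staining; ciprofloxacin 10 µg/ml and 5% DMSO controls.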

[14] = tested on: Mycobacterium tuberculosis; assay: Antimycobacterial activity against Mycobacterium tuberculosis ATCC 35801 infected in CD1 mouse assessed as bacterial load in lungs at 25 mg/kg, ip after 10 days; assay type: functional; settings: route intraperitoneal
Summary of the method: (§3)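 Female CD-1 mice, 6 weeks old, six per group, infected IV via caudal vein with ~10⁷ viable organisms. Intraperitoneal treatment started 10 days after inoculation and ran 10 days. At 35 days post-infection, spleens and right lungs were homogenised and serially 10-fold diluted onto 7H10 agar, incubated 4 weeks at 37 °C in ambient air. CFU compared with vehicle-treated controls.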

[15] = tested on: Mycobacterium tuberculosis; assay: Antimycobacterial activity against Mycobacterium tuberculosis ATCC 35801 infected in CD1 mouse assessed as bacterial load in spleen at 25 mg/kg, ip after 10 days; assay type: functional; settings: route intraperitoneal; summary of the method: as §3
[16] = tested on: Mycobacterium tuberculosis; assay: Antimycobacterial activity against Mycobacterium tuberculosis ATCC 35801 infected in CD1 mouse assessed as bacterial load in spleen at 50 mg/kg, ip after 10 days; assay type: functional; settings: route intraperitoneal; summary of the method: as §3
[17] = tested on: Mycobacterium tuberculosis; assay: Antimycobacterial activity against Mycobacterium tuberculosis ATCC 35801 infected in CD1 mouse assessed as bacterial load in lungs at 50 mg/kg, ip after 10 days; assay type: functional; settings: route intraperitoneal; summary of the method: as §3

Structure (SMILES) | IC50 (Vero) [µM] | MIC [11] [µM] | MIC [12] [µM] | other results
CCn1cc(C(=O)O)c(=O)c2cc(F)c(N3CCNC(C)C3)c(F)c21 (stereo not given) [LOMEFLOXACIN] |  |  |  | Activity (Mus musculus [1]): Toxic; Activity (Mus musculus [2]): 0.4 mm; Activity (Mus musculus [3]): Toxic; Activity (Mus musculus [4]): 0.53 mm; Activity (Mus musculus [5]): 0.64 mm; Activity (Mus musculus [6]): Toxic; Activity (Mus musculus [7]): Toxic; Activity (Mus musculus [8]): 0.6 mm; Activity (Mus musculus [9]): 0.48 mm; Activity (Mus musculus [10]): Toxic
COc1c(N2COCC2(C)C)c(F)cc2c(=O)c(C(=O)O)cn(C3CC3)c12 | 166 | 4.14 (≈ 1.56 µg/mL) | 16.6 (≈ 6.25 µg/mL) | 
COc1ccc(CC2C3=C(CCCC3)CCN2c2c(F)cc3c(=O)c(C(=O)O)cn(C4CC4)c3c2OC)cc1 (stereo not given) | 117 | 1.46 (≈ 0.778 µg/mL) | 2.93 (≈ 1.56 µg/mL) | IC50 [13]: 75.1 µM
COc1c(N2CCN(C)C(c3ccccc3)C2)c(F)c([N+](=O)[O-])c2c(=O)c(C(=O)O)cn(C3CC3)c12 (stereo not given) | 126 | 3.14 (≈ 1.56 µg/mL) | 6.3 (≈ 3.13 µg/mL) | 
COc1c(N2CCC(O)(c3ccc(Cl)cc3)CC2)c(F)c([N+](=O)[O-])c2c(=O)c(C(=O)O)cn(C3CC3)c12 |  | 5.88 (≈ 3.13 µg/mL) | 11.8 (≈ 6.25 µg/mL) | 
COc1c(N2CCC(n3c(=O)[nH]c4cc(Cl)ccc43)CC2)c(F)cc2c(=O)c(C(=O)O)cn(C3CC3)c12 |  | 5.94 (≈ 3.13 µg/mL) | 5.94 (≈ 3.13 µg/mL) | 
COc1c(N2CCN(C(=O)c3ccco3)CC2)c(F)c([N+](=O)[O-])c2c(=O)c(C(=O)O)cn(C3CC3)c12 |  | 6.25 (≈ 3.13 µg/mL) | 12.5 (≈ 6.25 µg/mL) | 
COc1c(N2CCC(n3c(=O)[nH]c4cc(Cl)ccc43)CC2)c(F)c([N+](=O)[O-])c2c(=O)c(C(=O)O)cn(C3CC3)c12 |  | 5.47 (≈ 3.13 µg/mL) | 10.9 (≈ 6.25 µg/mL) | 
COc1c(N2CCN(Cc3ccc4c(c3)OCO4)CC2)c(F)c(N)c2c(=O)c(C(=O)O)cn(C3CC3)c12 |  | 3.06 (≈ 1.56 µg/mL) | 6.13 (≈ 3.13 µg/mL) | 
CCN(CC)C(=O)C1CCCN(c2c(F)c([N+](=O)[O-])c3c(=O)c(C(=O)O)cn(C4CC4)c3c2OC)C1 (stereo not given) | 124 | 1.55 (≈ 0.782 µg/mL) | 12.4 (≈ 6.25 µg/mL) | 
COc1c(N2CCN(C(=O)c3ccco3)CC2)c(F)cc2c(=O)c(C(=O)O)cn(C3CC3)c12 |  | 13.7 (≈ 6.25 µg/mL) | 13.7 (≈ 6.25 µg/mL) | 
COc1c(N2CCN(C(=O)C3COc4ccccc4O3)CC2)c(F)c([N+](=O)[O-])c2c(=O)c(C(=O)O)cn(C3CC3)c12 (stereo not given) | 110 | 1.37 (≈ 0.779 µg/mL) | 2.74 (≈ 1.56 µg/mL) | IC50 [13]: > 87.9 µM
COc1c(N2CC(C)OC(C)C2)c(F)cc2c(=O)c(C(=O)O)cn(C3CC3)c12 (stereo not given) | 160 | 3.99 (≈ 1.56 µg/mL) | 16 (≈ 6.25 µg/mL) | 
NNC(=O)c1ccncc1 [ISONIAZID] | > 456 | 0.36 (≈ 0.0494 µg/mL) | 45.6 (≈ 6.25 µg/mL) | Activity [14]: 5.86; Activity [15]: 4.71
COc1c(N2CC(C)OC(C)C2)c(F)c([N+](=O)[O-])c2c(=O)c(C(=O)O)cn(C3CC3)c12 (stereo not given) | 144 | 0.89 (≈ 0.388 µg/mL) | 1.79 (≈ 0.779 µg/mL) | Activity (Mus musculus [1]): Non-toxic; Activity (Mus musculus [2]): 0.29 mm; Activity (Mus musculus [4]): 0.36 mm; Activity (Mus musculus [5]): 0.34 mm; Activity (Mus musculus [6]): Non-toxic; IC50 [13]: 115 µM; Activity (Mus musculus [7]): Non-toxic; Activity (Mus musculus [8]): 0.33 mm; Activity (Mus musculus [9]): 0.35 mm; Activity (Mus musculus [10]): Non-toxic
COc1c(N2COCC2(C)C)c(F)c([N+](=O)[O-])c2c(=O)c(C(=O)O)cn(C3CC3)c12 | 148 | 1.85 (≈ 0.78 µg/mL) | 3.7 (≈ 1.56 µg/mL) | 
COc1c(N2CCNC(C)C2)c(F)cc2c(=O)c(C(=O)O)cn(C3CC3)c12 (stereo not given) [GATIFLOXACIN] | > 155 | 1.04 (≈ 0.39 µg/mL) | 2.08 (≈ 0.781 µg/mL) | Activity [16]: 6.92; Activity [17]: 6.02
COc1c(N2CCN(C)C(c3ccccc3)C2)c(F)cc2c(=O)c(C(=O)O)cn(C3CC3)c12 (stereo not given) |  | 13.8 (≈ 6.25 µg/mL) | 27.7 (≈ 12.5 µg/mL) | 
